Results gathered from unrelated publications.
Lines come from different studies, so protocols differ.
Target: Serine/threonine-protein kinase LATS2 (LATS2, Homo sapiens, UniProt Q9NRM7)
Residues used in one study (Q9NRM7 1-1088): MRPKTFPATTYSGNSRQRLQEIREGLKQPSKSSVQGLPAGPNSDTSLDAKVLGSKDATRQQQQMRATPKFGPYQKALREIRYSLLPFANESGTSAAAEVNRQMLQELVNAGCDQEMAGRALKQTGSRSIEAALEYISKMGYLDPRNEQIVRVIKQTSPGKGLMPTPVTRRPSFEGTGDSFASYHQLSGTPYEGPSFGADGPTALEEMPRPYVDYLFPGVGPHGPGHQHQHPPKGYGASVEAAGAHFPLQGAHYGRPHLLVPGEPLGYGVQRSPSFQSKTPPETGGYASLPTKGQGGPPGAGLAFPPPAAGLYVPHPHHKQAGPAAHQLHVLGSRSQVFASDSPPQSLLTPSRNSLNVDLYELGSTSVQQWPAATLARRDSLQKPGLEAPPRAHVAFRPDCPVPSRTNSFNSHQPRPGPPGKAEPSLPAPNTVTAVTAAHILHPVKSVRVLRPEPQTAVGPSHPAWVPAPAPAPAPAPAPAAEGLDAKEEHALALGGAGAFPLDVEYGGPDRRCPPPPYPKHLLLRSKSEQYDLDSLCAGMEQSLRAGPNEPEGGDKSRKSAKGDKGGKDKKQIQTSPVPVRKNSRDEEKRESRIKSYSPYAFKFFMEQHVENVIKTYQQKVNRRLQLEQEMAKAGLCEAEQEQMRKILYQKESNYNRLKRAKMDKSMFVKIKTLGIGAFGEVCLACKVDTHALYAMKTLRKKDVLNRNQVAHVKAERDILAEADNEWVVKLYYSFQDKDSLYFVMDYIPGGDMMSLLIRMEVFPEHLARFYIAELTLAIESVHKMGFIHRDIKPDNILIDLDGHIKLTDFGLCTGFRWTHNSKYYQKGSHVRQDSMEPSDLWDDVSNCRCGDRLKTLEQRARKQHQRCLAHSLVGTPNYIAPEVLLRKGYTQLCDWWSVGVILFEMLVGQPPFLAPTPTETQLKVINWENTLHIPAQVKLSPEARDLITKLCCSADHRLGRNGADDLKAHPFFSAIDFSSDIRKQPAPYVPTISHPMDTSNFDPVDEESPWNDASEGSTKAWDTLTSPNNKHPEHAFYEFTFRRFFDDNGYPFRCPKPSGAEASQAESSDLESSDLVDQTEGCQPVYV

Structure (SMILES)	observed	action	method	cells	concentration	measurement	result
Cn1cncc1C1=CN(c2ncnc3[nH]cnc23)CCS1	enzyme activity	inhibitor	radiometric		50 nM	inhibition	34.2%
COc1ccc2c(c1)O[C@H](c1ccc(OC)c(OC)c1)C[C@@H]2NC(=O)C1(c2ccc3c(c2)OC(F)(F)O3)CC1	cell-free assay		competition with immobilised ligand		1 µM	remaining binding	89%
CC(C)(O)[C@H]1CC[C@H](Nc2ccc3ncc(-c4cccc(C(F)(F)F)c4)n3n2)CC1	enzyme activity	inhibitor			1 µM	remaining activity	61.4%
O=C(NCc1ncc(C(F)(F)F)cc1Cl)c1ccc2c(c1)C1(CCS(=O)(=O)CC1)[C@H](C1CC1)N2S(=O)(=O)c1ccc(F)cc1	cell-free assay		competition with immobilised ligand		1 µM	remaining binding	100%
O=C(Nc1cnn(-c2csc(C(=O)NC3COC3)c2)c1)Nc1ccccc1Cl	enzyme activity	inhibitor			5 µM	remaining activity	96%
Cc1cnn2ncc(-c3ccnc(N(C)C)n3)c2c1	binding				1 µM	remaining binding	84%
CCN1CCN(Cc2ccc(NC(=O)c3ccc(C)c(/C=C/c4cnc5[nH]ccc5c4OC)c3)cc2C(F)(F)F)CC1	target engagement in cells	inhibitor	chemoproteomics	A-375	5 µM	inhibition	-21.8%
Nc1ncnc2occ(-c3ccc(NC(=O)Nc4cc(C(F)(F)F)ccc4F)cc3)c12	cell-free assay	inhibitor			20 µM	remaining signal	3.7%
COc1cc(-c2cc(-c3ccc(N4CCNCC4)cc3)cnc2C)cc(OC)c1OC	enzyme activity	inhibitor			1 µM	inhibition	2%
Cc1ccc(C(=O)Nc2ccc(CN3CCN(C)CC3)c(C(F)(F)F)c2)cc1C#Cc1cnc2cccnn12	enzyme activity	inhibitor			23.5 nM	remaining activity	95%
Cn1cnc(Br)c1C1=CN(c2ncnc3[nH]cnc23)CCS1	enzyme activity	inhibitor	radiometric		50 nM	inhibition	29.1%
O=C(Nc1cnn(-c2csc(C(=O)NC3COC3)c2)c1)Nc1c(F)cccc1Cl	enzyme activity	inhibitor			5 µM	remaining activity	104%
